Arbovirus inh – antivirals against arbovirus infection, primary screen, cell-based, full library, 10K replicate subset; inhibition, % at 10 µM; AID 1251, 2008; arbovirus infection cell-based antiviral screen; actives 0.37% (n = 200,000); in the data active = inhibition above about 30%
BB579 growth dn – growth inhibitors of yeast BB579 in restrictive medium, primary screen, yeast lifespan-shortening project, S. cerevisiae. OD615, 48 h. inhibition, % at 10 µM. actives 0.51% (n = 140,000). AID 804, 2007;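 active = inhibition above a set limit, 3 SD over the mean compound inhibition, cut at about 44% in these data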
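System: Saccharomyces cerevisiae DeaD strain BB579, replicative lifespan model yeast | Buffer or medium: Restrictive glucose-based CSMM-D medium | Times: 4 h preincubation and 48 h exposure at 30 °C | Detection: OD615 turbidity measurement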
Measles CPE – compounds protecting cells from measles virus cytopathic effect, primary screen, measles RdRp inhibitor project, single point, MLSMR library, absorbance. Measles virus-infected cells, CPE protection. protection (pct of control), % at 4 µM. actives 1.5% (n = 140,000). AID 841, 2007; in the data active = protection mostly above about 24%, no sharp cut-off; inactive = mostly below about 26%
HMGR II inh – inhibitors of E. faecalis class II HMGR, primary screen, biochemical, Enterococcus faecalis; inhibition, % at 10 µM; actives 0.41% (n = 190,000); HMG-CoA reductase (Enterococcus faecalis, mvaE); purified E. faecalis HMGR, NADPH absorbance 340 nm kinetic; AID 1066, 2008;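 active = inhibition above a set limit, the median over all tested compounds plus 3 SD, cut at about 9.5% in these data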;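 also: enzyme runs in reverse so mevalonate oxidation gives rising NADPH absorbance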
Yeast lifespan up – compounds extending yeast replicative lifespan, primary screen, S. cerevisiae, OD615. S. cerevisiae growth with nicotinamide; deaD strain in restrictive glucose medium. actives 0.68% (n = 130,000). inhibition of the nicotinamide effect, % at 10 µM;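 active = inhibition above a set limit, placed 3 SD over the median of all compounds, cut at about 26% in these data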
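Assay system: engineered S. cerevisiae DeaD replicative-lifespan strain, galactose-grown log-phase cells; Buffer or medium: CSMM-D glucose medium, restrictive; Probe or stimulus: nicotinamide 1.5 mM; Compound: single dose 10 µM compound, 0.25% DMSO; Schedule: 4 h preincubation then 48 h treatment at 30 °C; Technique: OD615 measurement.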
Rad51 HR inh – human RAD51 strand exchange inhibitors, primary screen, biochemical, fluorescence. DNA repair protein RAD51 homolog 1 (Homo sapiens), Q06609. hRad51 DNA strand exchange, fluorescence dequenching. inhibition, % at 10 µM. actives 0.085% (n = 200,000);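 active = inhibition above 40% at the single screening dose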
Target sequence (Q06609 whole entry, looked up): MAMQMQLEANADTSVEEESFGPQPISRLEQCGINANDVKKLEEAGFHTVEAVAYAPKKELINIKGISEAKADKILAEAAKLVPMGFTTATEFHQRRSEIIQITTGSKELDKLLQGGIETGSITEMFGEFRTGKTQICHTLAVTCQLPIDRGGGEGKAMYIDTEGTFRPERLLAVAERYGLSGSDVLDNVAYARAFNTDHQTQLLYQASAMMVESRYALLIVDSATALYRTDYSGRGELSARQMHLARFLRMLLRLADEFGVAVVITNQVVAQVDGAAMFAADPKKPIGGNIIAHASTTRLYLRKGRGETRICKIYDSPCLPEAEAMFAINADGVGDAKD
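material = hRad51 filaments on single-stranded DNA | timing = filaments 15 min 37 °C, then compound 30 min | signal = FRET fluorescence dequenching, excitation 485 nm, emission 520 nm | benchmarks = control wells and blank wells on each plate | evaluation = percent inhibition relative to plate controls and blanks | compound = 10 µM final, single point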
Each line names hits and unclear results; the compound was inactive in the other large screens. An excerpt weighted towards active compounds, which were near 2.4% of everything screened.

Cc1ccc(/C=C/C(=O)Nc2nnc(C)s2)o1	Measles CPE 20.1
CCc1ccc(NC(=O)CC2C(=O)Nc3c2c(=O)n(C)c(=O)n3C)cc1 (configuration not stated)	HMGR II inh 12
CC(=O)c1ccc(NS(=O)(=O)c2cccc(C)c2)cc1	Measles CPE 41
Cc1cc(SC(C)C(=O)Nc2ncc(Cl)cc2Cl)nc2ccccc12 (configuration not stated)	Measles CPE 26 (no result: Rad51 HR inh)
CC1(C)CC(CCNC(=O)c2ccc(-n3cnnn3)cc2)CC(C)(C)N1	Measles CPE 30
CC(=O)Nc1ccc(NC(=O)c2cc(C)nn2-c2ccccc2)cc1	Measles CPE 53
CCOC(=O)c1ccc(N(C(=O)c2cnccn2)C(C(=O)NC2CCCCC2)c2cn(C)nc2C)cc1 (configuration not stated)	HMGR II inh 15
c1cnc2c(C3NCCc4c3[nH]c3ccccc43)cccc2c1 (configuration not stated)	none (no result: BB579 growth dn, Measles CPE, Yeast lifespan up)
c1ccc(-c2nnc(SCc3nnc(-c4cccs4)o3)o2)cc1	HMGR II inh 15.9
CCCCC(=O)Nc1ccc(C(=O)Nc2ccc(S(=O)(=O)Nc3nccc(C)n3)cc2)cc1	none
O=[N+]([O-])c1cc(S(=O)(=O)N2CCCCCC2)ccc1Cl	none (no result: BB579 growth dn, Measles CPE, Yeast lifespan up)
O=c1[nH]c(CCC2CCCC2)nc2ccccc12	none
CCCS(=O)(=O)N1CCN=C1SCc1cccnc1	none (no result: BB579 growth dn, Measles CPE, Yeast lifespan up)
N/C(Cc1ccccc1)=N\OC(=O)c1cccc2ccccc12	BB579 growth dn 84
C[C@@H]1NC(=O)c2cc([N+](=O)[O-])cc(I)c2OCC[C@@H](C(N)=O)NC(=O)[C@H](CCC(=O)O)NC1=O	none
O=C1NC(=O)c2cc(NC(=O)C3CCCO3)ccc21 (configuration not stated)	none
CCOC(=O)c1cc(CC)sc1NC(=O)c1cc(OCC)c(OCC)c(OCC)c1	none (no result: Rad51 HR inh)
Cc1cc(OCC(=O)Nc2ccncc2)ccc1[N+](=O)[O-]	none (no result: BB579 growth dn, Measles CPE, Yeast lifespan up)
O=C(/C=C/c1cccs1)Nc1scc(-c2ccccc2)c1C(=O)O	Arbovirus inh 74 (no result: BB579 growth dn, Measles CPE, Yeast lifespan up)
O=C(CN1C(=O)COc2ccc(S(=O)(=O)N3CCCC3)cc21)NC1CCCCCCC1	none
CCCCCCCCCOC(=O)C(CC(=O)O)N1CCOCC1 (configuration not stated)	Yeast lifespan up 29.4
C=CCc1c(C)c(C#N)c2nc3ccccc3n2c1NCCN(C)C	BB579 growth dn 57
CC(=O)N(C)C1=C(O)c2ccccc2C(=O)C1=O	Measles CPE 39.2
CSc1ccc(C2CC(=O)Nc3c2c(=O)n(C)c(=O)n3C)cc1 (configuration not stated)	none (no result: Arbovirus inh, BB579 growth dn, Measles CPE, HMGR II inh, Yeast lifespan up)
COc1ccccc1C(=O)NCC1CCN(c2ccc(S(=O)(=O)N3CCOCC3)cc2)CC1	Arbovirus inh 45
C=CCn1c(N)c(C(=O)NCc2cccnc2)sc1=S	Arbovirus inh 77.2
COc1ccc(-c2c(C#N)c(N)nc3c2CCCCCC3)cc1OC	Measles CPE 42 (no result: Rad51 HR inh)
Cc1ccc(NC(=S)NCc2cccs2)c(C)c1	none
COC(=O)c1sc2ccccc2c1N	none
Cc1cc(N)n(-c2ccc(C(=O)O)cc2)n1	none (no result: BB579 growth dn, Measles CPE, Yeast lifespan up)
Nc1ccccc1C(=O)N/N=C1\C2CN3CCN(C2)CC1(c1ccccc1)C3	none (no result: Rad51 HR inh)
Brc1ccc(CNCc2cccs2)cc1	Measles CPE 19 (no result: Rad51 HR inh)
CCN(CC)C(=O)c1ccccc1NS(C)(=O)=O	none (no result: BB579 growth dn, Measles CPE, Yeast lifespan up)
COc1ccc(C(=O)Nc2cc(Cl)ccc2C(=O)O)cc1	Arbovirus inh 47 (no result: BB579 growth dn, Measles CPE, Yeast lifespan up)
NC(N)=N/N=C/c1ccc(OCc2ccccc2)cc1	none
COc1cc(OC)cc(C(=O)Nn2c(C)nc3ccccc3c2=O)c1	none (no result: Rad51 HR inh)
O=S(=O)(CCN1CCCCC1)Oc1ccc(Cl)cc1Cl	none (no result: Arbovirus inh, BB579 growth dn, Measles CPE, HMGR II inh, Yeast lifespan up)
CCN1C(=O)C(=O)N(CC(=O)Nc2ccccc2Oc2ccccc2)C1=O	none (no result: BB579 growth dn, Measles CPE, Yeast lifespan up)
Fc1cc(F)c2nc(N3CCCC3)sc2c1	none (no result: BB579 growth dn, Measles CPE, Yeast lifespan up)
CC1(C)CC(=O)c2cnc(NC(=O)CSC(=S)N3CCCCC3)nc2C1	none (no result: Arbovirus inh, BB579 growth dn, Measles CPE, HMGR II inh, Yeast lifespan up)
C=CCNC(=O)/C(C#N)=C/c1ccccc1OCc1ccc(C(=O)OC)cc1	Yeast lifespan up 35
O=[N+]([O-])c1ccc(-c2ccc(/C=N/O)o2)cc1	none (no result: Arbovirus inh, BB579 growth dn, Measles CPE, HMGR II inh, Yeast lifespan up)
CCOC(=O)c1ccc(NC(=O)C(C)N2C(=O)c3ccccc3C2=O)cc1 (configuration not stated)	Yeast lifespan up 27.2
COc1cccc(NC(=O)c2cc(CN3C(=O)c4ccccc4C3=O)ccc2OC)c1	none
COc1ccc(N2CCN(C(C)C(=O)N3CCCC3)CC2)cc1 (configuration not stated)	none (no result: BB579 growth dn, Measles CPE, Yeast lifespan up, Rad51 HR inh)
CCCCCCCCCCn1c2c(c(=N)c3c1CCC3)CCC2	BB579 growth dn 98.5
Cc1nnc2sc(SCc3ccccc3)nn2c1=O	none
COc1cccc(F)c1C(C[N+](=O)[O-])c1c(N)n(C)c(=O)n(C)c1=O (configuration not stated)	none (no result: Arbovirus inh, BB579 growth dn, Measles CPE, HMGR II inh, Yeast lifespan up)
CCCc1cc(=O)[nH]c(SCC(=O)c2cc(C)n(C(C)COC)c2C)n1 (configuration not stated)	Measles CPE 45.4
COc1cc(OC)cc(C(=O)Nc2c(C)nn(-c3ccccc3)c2C)c1	none (no result: BB579 growth dn, Measles CPE, Yeast lifespan up)
O=C(NCCCc1ccccc1)c1ccccc1O	none
COc1ccc(NC(=O)CSc2nnc(C3CCCCC3)n2-c2ccccc2)cc1	none
COc1ccccc1NS(=O)(=O)c1ccc(NC(=O)c2ccncc2)cc1	none (no result: BB579 growth dn, Measles CPE, Yeast lifespan up)
CCOC(=O)Cc1csc(N/C(=N/S(=O)(=O)c2cc(Br)ccc2OCC)c2ccccc2)n1	none
COc1ccc(-c2nncnn2)cc1	BB579 growth dn 79 (no result: Yeast lifespan up)
N#Cc1cc(-c2ccccc2)cn(Cc2c(Cl)cccc2Cl)c1=O	Measles CPE 53.5
COc1ccc(N2Cc3cccc(C(=O)O)c3C2=O)cc1	Yeast lifespan up 29
N/C(Cc1ccc(Cl)cc1)=N\OC(=O)C1CCCCC1	BB579 growth dn 100
CCOc1ccc(-n2c(N)c(C(=O)NCc3cccnc3)sc2=S)cc1	none
CCNc1cc2oc(=O)c(CN3CCOCC3)c(C)c2cc1C	Measles CPE 43
Cc1[nH]n(S(=O)(=O)Cc2ccccc2)c(=O)c1N=Nc1ccccc1Cl	HMGR II inh 10.0 (no result: BB579 growth dn, Measles CPE, Yeast lifespan up)
CC(CNC(=O)C(C)(C)C)NC(=O)C(C)(C)C (configuration not stated)	none
CCOc1ccc(/C=N/n2cc(-c3ccccc3)[nH]c2=S)cc1	HMGR II inh 11 (no result: BB579 growth dn, Measles CPE, Yeast lifespan up)

Screens from PubChem.
